Columns and labels:
Bos taurus [1] = species on record: Bos taurus; test: Inhibition of LPS-induced plasminogen activator inhibitor-1 production in BCAEC assessed as relative inhibitory potency in BCAEC at 1 uM after 24 hrs by ELISA relative to T-686; format: functional
Procedure, shortened: (§1)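 Bovine endothelial cells (BCaEs, passages 8–9) grown to confluence in E'MEM with 10% FCS, then serum-starved 24 h. Compound added (10 µM […]; 1 µM LPS-induced, 2 µM TGF-β-induced) with or without LPS 1 µg/ml or TGF-β 0.3 ng/ml. After 24 h, conditioned medium cleared by centrifugation (3000 rpm, 10 min, 4 °C) and PAI-1 antigen measured by specific ELISA; activity expressed relative to T-686 reference.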

Bos taurus [2] = species on record: Bos taurus; test: Inhibition of TGF-beta-induced plasminogen activator inhibitor-1 production in BCAEC assessed as relative inhibitory potency in BCAEC at 2 uM after 24 hrs by ELISA relative to T-686; format: functional; procedure, shortened: as §1
Bos taurus [3] = species on record: Bos taurus; test: Inhibition of LPS-induced plasminogen activator inhibitor-1 production assessed as relative inhibitory potency in BCAEC at 10 uM after 24 hrs by ELISA relative to T-686; format: functional; procedure, shortened: as §1
[4] = Photostability assessed as compound remaining by HPLC analysis; format: physicochemical
Procedure, shortened: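 Stock (100 µg/ml in acetonitrile) 0.1 ml mixed with 0.9 ml 0.1 N HCl; kept at room temperature 24 h under room light or foil-protected. Read-out as % compound remaining.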

[5] = Aqueous solubility in water; format: physicochemical
Rattus norvegicus [6] = species on record: Rattus norvegicus; test: Genotoxicity in rat assessed as chromosomal aberration; format: toxicity, organism-based; details: in vivo
[7] = Metabolic stability in dog blood assessed as compound remaining after 1 hr by HPLC analysis; format: ADME, tissue-based, Canis lupus familiaris; details: read-out: Stability
Procedure, shortened: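 Stock (100 µg/ml in acetonitrile) diluted tenfold with saline; 0.3 ml added to 3 ml heparinized dog blood prewarmed to 37 °C and incubated at 37 °C. After 1 h plasma separated with diethyl ether by centrifugation and parent level determined by HPLC; reported as % remaining.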

[8] = Oral bioavailability in dog; format: ADME, organism-based, Canis lupus familiaris; details: in vivo
[9] = Inhibition of TGF-beta-induced plasminogen activator inhibitor-1 production in BCAEC after 24 hrs by ELISA; format: functional, Bos taurus
Procedure, shortened: (§2)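 BCaEs (passages 8–9) confluent in E'MEM/10% FCS, serum-starved 24 h, then exposed to compound with LPS (1 µg/ml) or TGF-β (0.3 ng/ml) for 24 h. Medium centrifuged at 3000 rpm, 10 min, 4 °C, and PAI-1 antigen quantified by specific ELISA.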

[10] = Inhibition of LPS-induced plasminogen activator inhibitor-1 production in BCAEC after 24 hrs by ELISA; format: functional, Bos taurus; procedure, shortened: as §2
Rattus norvegicus [11] = test: Antithrombotic activity in rat arterio-venous shunt model of thrombosis assessed as inhibition of thrombus formation at 10 mg/kg, po QD for 8 consecutive days measured after 2 hrs of last dose; format: functional
Procedure, shortened: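 Rats given test article orally 10 mg/kg once daily for 8 days, controls vehicle. Under Nembutal (50 mg/kg ip), a saline-filled polyethylene tube holding silk thread was placed from the right carotid artery to the left jugular vein. Two hours after the last dose the clamp was released, blood perfused 30 min, and wet weight of thread-bound thrombus taken.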

Rattus norvegicus [12] = test: Antithrombotic activity in po dosed rat venous thrombosis model assessed as decrease in thrombus weight administered QD for 8 consecutive days measured after 2 hrs of last dose; format: functional
Procedure, shortened: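 Rats were dosed orally once daily for 8 days at 0.3, 1 and 3 mg/kg, with vehicle controls. They were anaesthetised with Nembutal 50 mg/kg ip, and all vena cava branches between the left renal vein and the bifurcation were ligated. 2 h after the last dose, 0.1 ml of 1:10 diluted rabbit brain thromboplastin was injected into the penile dorsal vein. Thrombus dry weight was measured.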

[13] = Therapeutic index, ratio of ED100 for increase in bleeding time in po dosed rat to ED50 for decrease in thrombus weight in po dosed rat venous thrombosis model; format: organism-based; details: in vivo, read-out: TI
Procedure, shortened: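 ED100 for prolonged bleeding time (tail incision, oral, daily for 8 days) was divided by ED50 for thrombus weight reduction in the venous thrombosis model (oral, daily for 8 days; ligated vena cava, thromboplastin injected 2 h after the last dose, thrombus dry weight).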

Rattus norvegicus [14] = test: Toxicity in rat assessed as decrease in locomotor activity at 300 mg/kg, po; details: in vivo
Rattus norvegicus [15] = test: Toxicity in po dosed rat assessed as increase in bleeding time administered QD for 8 consecutive days measured after 2 hrs of last dose by tail incision bleeding time test; format: organism-based; details: in vivo
Procedure, shortened: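 Rats were dosed orally once daily for 8 days at 10, 30 and 100 mg/kg, with vehicle controls. Under Nembutal anaesthesia (50 mg/kg ip), 2 h after the last dose, a 2 mm deep incision was made 3.5 cm from the tail tip. Blood was blotted onto filter paper every 30 s, and bleeding time was taken as the time until no blood appeared.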

Stability [4] [%] | bioavailability [8] [%] | SMILES | Activity (Bos taurus [1]) | Activity (Bos taurus [2]) | Activity (Rattus norvegicus [6]) | further results
 |  | COC(=O)C(=C(/C)c1cc(OC)cc(OC)c1)/C(=C\c1ccccc1)C(=O)Nc1nnn[nH]1 | 0.1 |  |  | 
 |  | COC(=O)C(=C(/C)c1cc(OC)cc(OC)c1)/C(=C\c1ccccc1)C(=O)N1CCN(C)CC1 | 0.3 | 0.3 |  | 
 |  | COC(=O)C(=C\c1cc(OC)c(OC)c(OC)c1)/C(=C\c1ccccc1)C(N)=O |  |  |  | Activity (Bos taurus [3]): 0.7
38 | 18 | COc1cc(OC)cc(/C(C)=C2\C(=O)N(Cc3ccncc3)C(=O)\C2=C\c2ccccc2)c1.Cl | 1.8 | 1.4 | Non-toxic | solubility [5]: 111 µg/mL; remaining at 1 h [7]: 60%
 |  | COC(=O)C(=C/c1cc(OC)c(OC)c(OC)c1)/C(=C\c1ccccc1)C(N)=O |  |  |  | Activity (Bos taurus [3]): 0.9
12 | 3 | COc1cc(/C=C2/C(=O)NC(=O)/C2=C/c2ccccc2)cc(OC)c1OC |  |  | Toxic | IC50 [9]: 4300 nM; IC50 [10]: 900 nM
 |  | COC(=O)C(=C/c1cc(OC)c(OC)c(OC)c1)/C(=C/c1ccccc1)C(N)=O |  |  |  | Activity (Bos taurus [3]): 0.7
91 | 49 | COC(=O)C(=C(/C)c1cc(OC)cc(OC)c1)/C(=C\c1ccccc1)C(=O)NN1CCN(C)CC1.Cl | 1.5 | 0.9 | Non-toxic | inhibition in vivo at 10 mg/kg (Rattus norvegicus [11]): 22%; ED50 (Rattus norvegicus [12]): 0.8 mg/kg/day; selectivity ratio [13]: > 125; solubility [5]: > 4000 µg/mL; Activity (Rattus norvegicus [14]): Non-toxic; ED100 (Rattus norvegicus [15]): > 100 mg/kg/day
 |  | COC(=O)C(=C(/C)c1cc(OC)cc(OC)c1)/C(=C\c1ccccc1)C(=O)Nc1ncccn1 | 0.1 |  |  | 
 |  | COC(=O)C(=C(/C)c1cc(OC)cc(OC)c1)/C(=C\c1ccccc1)C(=O)Nc1cccc2cccnc12 | 0.4 |  |  | 
47 |  | COc1cc(OC)cc(/C(C)=C2\C(=O)N(Cc3cccnc3)C(=O)\C2=C\c2ccccc2)c1.Cl | 1 | 1.4 |  | solubility [5]: 38 µg/mL; remaining at 1 h [7]: 65%
 |  | COC(=O)C(=C/c1cc(OC)c(OC)c(OC)c1)/C(C(N)=O)=C(\C)c1ccccc1 |  |  |  | Activity (Bos taurus [3]): 0.3
 |  | COC(=O)C(=C(/C)c1cc(OC)cc(OC)c1)/C(=C\c1ccccc1)C(=O)Nn1cnnc1 | 0.6 |  |  | 
 |  | COC(=O)C(=C(/C)c1cc(OC)cc(OC)c1)/C(=C\c1ccccc1)C(=O)NC1CCN(C)CC1 | 0.8 | < 0.1 |  | 
96 | 28 | COC(=O)C(=C(/C)c1cc(OC)cc(OC)c1)/C(=C\c1ccccc1)C(=O)NCc1ccncc1.Cl | 2.1 | 1.9 | Toxic | 
 |  | COC(=O)C(=C(/C)c1cc(OC)cc(OC)c1)/C(=C\c1ccccc1)C(=O)NN1CC[N+](C)([O-])CC1 | 0.2 |  |  | 
90 | 21 | COC(=O)C(=C(/C)c1cc(OC)cc(OC)c1)/C(=C\c1ccccc1)C(=O)NCc1cccnc1.Cl | 1.3 | 1.8 | Non-toxic | Activity (Rattus norvegicus [14]): Toxic
91 | 9 | COC(=O)C(=C(/C)c1cc(OC)c(OC)c(OC)c1)/C(=C\c1ccccc1)C(N)=O | 1.5 | 0.7 | Non-toxic | Activity (Bos taurus [3]): 1
 |  | CC(=O)CC(c1ccccc1)c1c(O)c2ccccc2oc1=O (configuration not stated) [WARFARIN] |  |  |  | ED50 (Rattus norvegicus [12]): 0.1 mg/kg/day; selectivity ratio [13]: 2; ED100 (Rattus norvegicus [15]): 0.2 mg/kg/day
85 | 52 | COC(=O)C(=C(/C)c1cc(OC)cc(OC)c1)/C(=C\c1ccccc1)C(=O)Nc1ccncc1.Cl | 1.8 | 1.1 | Non-toxic | Activity (Rattus norvegicus [14]): Toxic
 |  | COC(=O)C(=C(/C)c1cc(OC)cc(OC)c1)/C(=C\c1ccccc1)C(=O)O | 0.4 | 0.3 |  | 
88 | 17 | COC(=O)C(=C(/C)c1cc(OC)cc(OC)c1)/C(=C\c1ccccc1)C(=O)Nc1cccnc1.Cl | 2.2 | 1.1 |  | 
 |  | COC(=O)C(/C(=C\c1ccccc1)C(N)=O)=C(\C)c1cc(OC)c(OC)c(OC)c1 |  |  |  | Activity (Bos taurus [3]): 0.3
97 | 78 | COC(=O)C(=C(/C)c1cc(OC)cc(OC)c1)/C(=C\c1ccncc1)C(N)=O.Cl | 1.5 | 1.1 | Toxic | 
 |  | COC(=O)C(=C(/C)c1cc(OC)cc(OC)c1)/C(=C\c1cccnc1)C(N)=O | 0.8 | 1.2 |  | 
 |  | COC(=O)C(=C/c1cc(OC)c(OC)c(OC)c1)/C(C(N)=O)=C(/C)c1ccccc1 |  |  |  | Activity (Bos taurus [3]): 0.2

Reference: ChEMBL document CHEMBL1157557, “Synthesis and evaluation of 1,4-diphenylbutadiene derivatives as inhibitors of plasminogen activator inhibitor-1 (PAI-1) production” (Bioorg Med Chem, 2010)
